How the values were obtained:
2D2 CD4+ T cells = experiment: DC/2D2 T cell co-culture, T cell proliferation; type: cell-based, mice; conditions: 48 hours co-culture, dye dilution
Summary of the method: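 Splenic CD11c+ DCs from female C57BL/6 mice were isolated by positive selection and plated at 100,000/well in RPMI 1640 with 10% FBS at 37°C and 5% CO2. They were stimulated with CpG (5 µg/mL) plus complex or free controls for 24 h. Splenic CD4+ T cells from 2D2 mice were isolated by negative selection and labelled with eFluor 670 dye. They were co-cultured with the DCs for 48 h, then stained with DAPI and anti-CD4, and dye dilution was read by flow cytometry.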

EAE = EAE mouse model of MS; type: in vivo, C57BL/6 female mice; conditions: 50 µg free GpG on days 5, 10, and 15

Substance | CD4+ T cell proliferation (2D2 CD4+ T cells) | therapeutic effect relative to untreated mice (EAE)
5’-TCCATGACGTTCCTGACGTT-3’ [CpG] | did not cause any proliferation | 
5’-TGACTGTGAAGGTTAGAGATGA-3’ (DNA TGACTGTGAAGGTTAGAGATGA; chemistry not given here) [GpG] |  | no therapeutic effect
